Rows were chosen to be rich in hits. Some 4% of all compounds tested hit in one or more screens of this group.
hERG rescue: hERG rescue from dofetilide block, primary screen, cell-based, CHO-hERG, FluxOR thallium flux, dofetilide IC70; Voltage-gated inwardly rectifying potassium channel KCNH2 (Homo sapiens), Q12809; dofetilide IC70 present; AID 1511, 2009; activation (rescue from dofetilide block), less the hit threshold, % at 10 µM; 310,000 tested, 0.51% active;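 active means activation above the mean of controls blocked by dofetilide plus 5 SD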;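 further: thallium influx through hERG after potassium depolarization seen as dye fluorescence rise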
KCNQ1 inh: inhibitors of human KCNQ1 channel, primary screen, cell-based, thallium flux, high-throughput; Potassium voltage-gated channel subfamily KQT member 1 (Homo sapiens), P51787; CHO-K1 KCNQ1, FluxOR thallium flux fluorescence; active compounds read high; B-score at 10 µM; 310,000 tested, 1.3% active; AID 2642, 2010;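 active means compounds whose thallium flux B-score, printed positive for inhibition, exceeds three library SD while starting fluorescence stays within three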;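 further: channel opened by potassium depolarization with thallium stimulus after 20 min compound exposure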
PHOSPHO1 block: PubChem AID 1565 | recombinant PHOSPHO1, absorbance phosphatase assay | 290,000 tested, 1.1% active | inhibition, % at 13.3 µM; in the data active means inhibition above about 60%
Target sequence (Q8TCT1 whole entry, looked up): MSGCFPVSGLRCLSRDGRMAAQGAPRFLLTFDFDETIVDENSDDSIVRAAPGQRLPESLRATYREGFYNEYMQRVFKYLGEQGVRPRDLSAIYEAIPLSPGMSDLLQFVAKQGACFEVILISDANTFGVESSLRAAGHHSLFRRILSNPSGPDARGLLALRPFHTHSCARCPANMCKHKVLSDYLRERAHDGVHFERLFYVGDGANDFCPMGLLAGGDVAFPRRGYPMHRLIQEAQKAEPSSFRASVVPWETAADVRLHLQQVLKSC
KCNK9 block: KCNK9 potassium channel inhibitors, primary screen, HEK293 cells, thallium flux; 310,000 tested, 1.2% active; Potassium channel subfamily K member 9 (Homo sapiens), Q9NPC2; B-score at 10 µM; FluxOR thallium flux fluorescence; active compounds read low;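 active means ratio B-score over 3 SD below the library mean, with starting fluorescence within 5 SD of its mean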;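 further: negative B-score means less thallium flux so channel inhibition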
Target sequence (Q9NPC2 whole entry, looked up): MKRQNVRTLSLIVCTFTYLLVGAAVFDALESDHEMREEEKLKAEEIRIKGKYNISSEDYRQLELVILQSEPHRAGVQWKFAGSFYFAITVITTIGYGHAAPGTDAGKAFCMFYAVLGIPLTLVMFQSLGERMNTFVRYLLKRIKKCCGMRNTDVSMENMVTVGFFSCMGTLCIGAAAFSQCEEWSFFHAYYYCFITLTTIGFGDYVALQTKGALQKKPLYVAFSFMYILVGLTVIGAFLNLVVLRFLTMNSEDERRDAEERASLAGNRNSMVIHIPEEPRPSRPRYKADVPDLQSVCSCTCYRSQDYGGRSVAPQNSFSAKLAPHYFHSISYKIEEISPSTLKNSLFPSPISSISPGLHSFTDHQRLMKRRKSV
KCNQ1 act: potentiators or activators of KCNQ1 channel, primary screen, cell-based, thallium flux, high-throughput; 310,000 tested, 0.35% active; B-score at 10 µM; CHO-K1 KCNQ1, thallium flux FluxOR fluorescence; active compounds read high; Potassium voltage-gated channel subfamily KQT member 1 (Homo sapiens), P51787;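 active means fluorescence ratio B-score, a plate-corrected score, at least three library SD, with initial intensity B-score within 5 SD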
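Assay system: stable KCNQ1 CHO-K1 line; medium: assay buffer, equal DMSO in all wells; timing: 90 min dye loading and 20 min compound exposure, both at room temperature; technique: kinetic FluxOR thallium fluorescence, 10-s 1-Hz baseline, 110-s post-stimulus read; read-out basis: B score of baseline-normalized fluorescence ratio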
KCNK3 block: human KCNK3 channel inhibitors, primary screen, CHO cells, FluxOR thallium flux, B-score | Potassium channel subfamily K member 3 (Homo sapiens), O14649 | FluxOR fluorescence; active compounds read low | B-score at 10 µM | 340,000 tested, 0.84% active | AID 602410, 2012;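 active means B-score under library mean minus 4 SD, starting fluorescence ratio at most library mean plus 5 SD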;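 further: more negative B-score means stronger inhibition of thallium flux through KCNK3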
Numbers stand for hits; 0 = inactive; - = no result shown.

SMILES	hERG rescue	KCNQ1 inh	PHOSPHO1 block	KCNK9 block	KCNQ1 act	KCNK3 block
Brc1ccccc1-c1nc2c3ccccc3ncn2n1	-	-	-	-	-	-9.4
Cc1ccc(S(=O)(=O)NCc2ccc(C(=O)N3CCN(c4ccccc4)CC3)cc2)cc1	0	0	73	0	0	0
CCN(CC)S(=O)(=O)c1cc(NC(=O)CSCc2c(C)noc2C)ccc1C	-	-	-	-	-	-10
O=C(Cc1cccs1)N1CCC(c2nc3c(nnn3Cc3ccccc3)c(=O)[nH]2)CC1	0	0	0	0	0	0
COC(=O)c1ccc(-n2c(C)cc(C(=O)CSc3cccc[n+]3[O-])c2C)cc1	0	0	0	0	0	0
COc1ccc(CN(CC2CCCO2)S(=O)(=O)c2ccc(C(=O)O)cc2)cc1OC (stereo unspecified)	0	0	97	0	0	0
Cc1cc(C(=O)OCC(=O)Nc2c(F)cccc2F)c(C)n1-c1ccccc1	0	0	64.3	0	0	0
CCN1CCN(C(c2ccccc2)c2nnnn2Cc2ccc3c(c2)OCO3)CC1 (stereo unspecified)	0	0	61.1	0	0	0
COc1ccc(-c2c[n+](CC(=O)OC3CC(C)CCC3C(C)C)c3n2CCC3)cc1 (stereo unspecified)	0	0	0	0	0	0
COc1ccc(C(=O)N2CCN(c3nc4cc(C)ccc4cc3C#N)CC2)c(OC)c1	0	0	0	0	0	0
O=C(/C=C/c1ccccc1)CC(=O)c1ccccc1O	15	0	0	0	0	0
CC(C)NC(=O)Nc1cccc2c1O[C@H](CN(C)S(=O)(=O)c1ccc(F)cc1)[C@@H](C)CN([C@H](C)CO)C2=O	-	-	-	-	-	0
O=C(CSc1ncnc2scc(-c3ccc(Cl)cc3)c12)NCc1ccc2c(c1)OCO2	0	0	0	0	0	-9.92
Nc1[nH]ncc1C(=O)Nc1cccc(C(F)(F)F)c1	0	0	0	0	0	0
O=C(O)CCN1C(=O)C2CCCCC2C1=O (stereo unspecified)	0	0	0	0	0	0
O=C(CCc1ccccc1O)N/N=C/c1ccc(Sc2cccc3cccnc23)o1	0	0	98	0	0	0
COCCNC(=S)NNC(=O)CSCc1ccc(Cl)cc1Cl	0	0	0	0	0	0
CC1CC(C)CN(CCCNC(=O)c2ccc(CNS(=O)(=O)c3ccc(F)cc3)cc2)C1 (stereo unspecified)	0	0	75	0	0	0
CCOC(=O)c1c(S(=O)(=O)NCC(=O)Nc2cccc(C)c2C)c(C)n(C)c1C	0	0	0	0	0	0
O=C(CSCc1ccco1)Nc1cc(C(F)(F)F)ccc1N1CCOCC1	0	0	0	-6.72	0	0
O=C(/C=C/NCC(=O)c1ccccc1)c1ccc(Br)cc1	0	0	0	0	0	0
Cc1ccc(NC2CCCN(C(=O)CCN3CCOCC3)C2)cc1C (stereo unspecified)	0	0	0	0	0	0
Cc1cc(C(F)(F)F)nn1CC(=O)NNC(=S)Nc1ccc(F)cc1	0	0	85.8	0	0	0
O=C1NC(c2cccc(Cl)c2)Oc2ccccc21 (stereo unspecified)	6.3	0	0	0	0	0
O=C(/C=C/c1cccc([N+](=O)[O-])c1)c1ccc([N+](=O)[O-])o1	0	0	-	0	0	0
SMILES	hERG rescue	KCNQ1 inh	PHOSPHO1 block	KCNK9 block	KCNQ1 act	KCNK3 block
CNC(=O)CSc1nnc(-c2ccco2)n1-c1ccc(C)cc1	48	0	0	0	0	0
COc1ccc(NC(=O)c2cccnc2)cc1OCC(C)C	0	0	0	0	0	0
Cc1cccc(C)c1NC(=O)C/C(N)=N/O	0	0	0	0	0	0
COc1ccc(-c2cn3nc(SCC(=O)NC4CCCCC4)ccc3n2)cc1	5.3	0	0	0	0	0
Cc1ccc2sc(NNC(=O)C3=COCCO3)nc2c1C	0	0	0	0	0	0
Cc1cccc(NC(=O)Cn2c(O)c(N=NC(=O)c3ccccc3O)c3ccccc32)c1	0	0	0	0	0	0
N#CCCn1cc(C=C(C#N)C#N)c(-c2ccc(Cl)cc2)n1	0	0	60	0	0	0
Cc1cc(C(F)(F)F)nn1CC(=O)NNC(=S)Nc1ccc(Cl)cc1	0	0	90.7	0	0	0
Cc1cccc(NC(=S)NNC(=O)c2cc3c(s2)CCC(C)C3)c1C (stereo unspecified)	0	0	0	0	11	0
Cc1ccc(OC(=O)CCC(=O)N2CCc3ccccc32)cc1	0	0	0	0	0	0
Nc1nn(S(=O)(=O)c2ccccc2)cc1-c1ccc([N+](=O)[O-])cc1	0	0	0	0	0	0
CSc1ccc(-c2nc3cnccn3c2Nc2ccc3c(c2)OCO3)cc1	0	0	0	0	0	0
CCOC(=O)CSC1=C(C#N)C(c2ccc(C)cc2)C2=C(CCCC2=O)N1 (stereo unspecified)	0	0	92.1	0	0	0
COc1ccccc1NS(=O)(=O)c1cc(NC(=O)c2cccs2)ccc1N1CCCC1	0	0	64	0	0	0
CCOc1cc(Cl)c(S(=O)(=O)NCCCn2ccnc2)cc1Cl	0	0	-	0	0	0
FC(F)Oc1ccc(NC(=S)NCc2cccnc2)cc1	0	0	0	0	0	0
Cc1ccc(OCc2nnc(SCC(=O)CC(=O)Nc3ccccc3)o2)cc1	0	0	73.4	0	0	0
CC(C)(C)NC(=O)CN(Cc1cccs1)C(=O)C1COc2ccccc2O1 (stereo unspecified)	0	6	0	0	0	0
CCc1nnc(NC(=O)CSc2ccc(-c3ccco3)nn2)s1	0	0	72.1	0	0	0
Oc1cccc(NC(=S)Nc2cccnc2)c1	0	0	0	0	0	0
Cc1ccc(C2=N/C(=C\c3c(C)nn(-c4ccccc4)c3N3CCCC3)C(=O)O2)cc1	0	9	0	0	0	0
COC(=O)c1ccc(CN2CCCC(C(=O)c3cc(F)ccc3OC)C2)cc1 (stereo unspecified)	0	0	0	0	0	0
Cc1nc(S(=O)(=O)Nc2ccccc2C(=O)NCC2CC2)cn1C	0	0	63	0	0	0
COC(=O)c1ccc(CN(C(=O)N2CCN(C)CC2)S(=O)(=O)c2ccc(C)cc2)cc1	0	0	-	0	0	0
O=C(NC1CCCc2ccccc21)C1CCN(S(=O)(=O)c2cccc(C(F)(F)F)c2)CC1 (stereo unspecified)	0	0	0	0	0	0
CCN1/C(=C\C(C)=O)Sc2ccc(OC)cc21	0	0	61.3	0	0	0
O=C(NCc1ccc2c(c1)OCO2)C1CC(=O)N(C2CCCC2)C1 (stereo unspecified)	0	0	64	0	0	0
Cc1cc(C(=O)NC2CC(C)(C)Cc3c2cnn3-c2ccccc2)n(C)n1 (stereo unspecified)	0	0	0	0	0	0
O=C(COC(=O)c1nc(Cl)c(Cl)c(Cl)c1Cl)c1ccc[nH]1	0	0	-	0	0	0
COc1ccc(C(=O)CCC(=O)NCCc2c[nH]c3ccccc23)cc1OC	0	0	0	0	0	0
